RORA inh – blocks the human nuclear receptor RORA; P35398; CHO-K1 Gal4-RORA LBD luciferase reporter, luminescence; inhibition, % at 10 µM; hit rate 0.43% among 65,000; AID 561;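 active = inhibition above the mean of all tested compounds plus 3 SD, cut at about 52% in these data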
Target sequence (P35398 whole entry, looked up, the tested form may be a part): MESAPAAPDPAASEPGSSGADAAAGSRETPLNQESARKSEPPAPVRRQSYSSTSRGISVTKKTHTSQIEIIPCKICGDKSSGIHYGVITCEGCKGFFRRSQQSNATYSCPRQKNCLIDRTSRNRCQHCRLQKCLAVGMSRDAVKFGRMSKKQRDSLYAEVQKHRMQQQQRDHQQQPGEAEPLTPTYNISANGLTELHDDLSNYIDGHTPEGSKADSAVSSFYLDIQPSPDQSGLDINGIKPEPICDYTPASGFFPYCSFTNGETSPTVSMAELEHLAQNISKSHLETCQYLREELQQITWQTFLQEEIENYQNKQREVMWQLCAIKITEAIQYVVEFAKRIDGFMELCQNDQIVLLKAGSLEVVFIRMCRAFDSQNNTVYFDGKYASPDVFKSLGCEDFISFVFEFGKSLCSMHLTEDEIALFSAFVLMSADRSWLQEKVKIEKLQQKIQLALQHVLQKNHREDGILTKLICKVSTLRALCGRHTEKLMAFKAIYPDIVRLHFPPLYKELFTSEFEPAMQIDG
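Material: transiently transfected CHO-K1 cells, Gal4-DBD/human RORA-LBD fusion plus 5xGal4-luciferase reporter; doses: single concentration per compound, 10 µM final; incubation: 20 h at 37 °C; detection: luminescence from basal luciferase reporter expression; read-out: % inhibition of basal luciferase versus +RORA/-RORA DMSO controls; replication: tested once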
Large screens that a line does not name were inactive. This excerpt belongs to a sample that is enriched for hits.

COc1ccc(-n2ncc3c(N4CCCCC4)ncnc32)cc1	RORA inh 87
O=C(NCc1ccc(F)cc1)c1cc2n(n1)C(C(F)(F)F)CC(C1CC1)N2 (configuration not stated)	none
CCCCn1c(SCC(=O)NCc2ccco2)nnc1-c1ccoc1C	none
O=C(CCCCn1c(=O)[nH]c2ccccc2c1=O)N1CCN(c2ncccn2)CC1	none
O=C(Cn1cnc2ccccc21)OCC(=O)N1CCc2ccccc2C1	none
O=C(CCCc1c[nH]c2ccccc12)N1CCN(c2ccc(N3CCOCC3)nn2)CC1	none
CCOc1ccc(C(=O)Nc2c3c(nn2-c2cccc(C)c2C)CS(=O)C3)cc1 (configuration not stated)	none
Cc1cccc(-n2ncc3c(NCCCO)ncnc32)c1	none
O=C(Nc1ccc2c(c1)ncn2C1CCCCC1)c1ccco1	none
Cc1ccc2nsnc2c1S(=O)(=O)N1CCN(Cc2ccc3c(c2)OCO3)CC1	none
COc1cccc(OC)c1-c1nn2c(-c3ccccc3Cl)nnc2s1	none
CCOc1ccccc1/C=c1\sc2ncnn2c1=O	none
COc1ccc(NS(=O)(=O)c2cc(C(=O)O)ccc2C)cc1	none
Cc1csc(NC(=O)CNC(=O)OCc2ccccc2)n1	none
CCc1ccc(-c2nc(CSCC(=O)NCCCN3CCCC3=O)c(C)o2)cc1	RORA inh 74.0
CCS(=O)(=O)n1nc(-c2ccccc2)cc1N	none
Cn1cc(S(=O)(=O)NCc2cccs2)c(=O)n(C)c1=O	none
c1ccc(CNc2ncnc3ccccc23)cc1	RORA inh 56.3
CN(C)CCOC(=O)C1(c2ccccc2)CCOCC1	none
Cc1cccn2cc(-c3ccccc3)nc12	none
CN1CCN(c2cc(=O)n(C3CCCCC3)c(=O)[nH]2)CC1	none
COCCNC(=O)CSCc1nc(-c2ccc(SC)cc2)oc1C	RORA inh 89.0
COC(=O)CN(c1ccc(C)c(Cl)c1)S(C)(=O)=O	none
CC(Oc1cc(C(F)(F)F)cc(C(F)(F)F)c1)C(=O)NC(N)=O (configuration not stated)	none
CC1=CCC(COC(=O)Nc2ccccc2)CC1 (configuration not stated)	none
COc1ccc(C(=O)Nn2c(SCC(=O)NCC3CCCO3)nc3ccccc3c2=O)cc1 (configuration not stated)	RORA inh 67.4
Cc1oc2cc3c(C(=O)OCCN(C)C)c(C)oc3cc2c1C(=O)OCCN(C)C	RORA inh 82.1
CCOc1ccc(-c2nc(CSCC(=O)NCc3ccco3)c(C)o2)cc1	RORA inh 94.2
Cc1ccc(NC(=O)NC2(C(=O)NCc3ccco3)CCCCC2)cc1	none
O=c1cc(N2CCN(c3cccc(Cl)c3)CC2)[nH]c(=O)n1C1CCCCC1	RORA inh 65
COCCn1c(SCC(=O)Nc2cccc(C)c2)nnc1C(C)C	none
CCn1c2ccccc2c2cc(NC(=O)CSc3nnnn3-c3ccccc3)ccc21	RORA inh 62.9
Cc1cc(NC(=O)c2cc3n(n2)C(C(F)(F)F)CC(c2ccco2)N3)no1 (configuration not stated)	none
CCOc1ccccc1Nc1ncnc2ccccc12	none
CC(C)NCC(O)Cn1c2c(c3ccccc31)CCc1c-2cnn1-c1ccccc1 (configuration not stated)	RORA inh 68
COc1ccc(CCNS(=O)(=O)c2cn(C)c(=O)n(C)c2=O)cc1OC	none
Cc1ccc(-c2nc(CS(=O)(=O)CC(=O)N3CC(C)CC(C)C3)c(C)o2)cc1 (configuration not stated)	none
Cc1noc(C)c1COC(=O)c1cccc(S(=O)(=O)N2c3ccccc3CC2C)c1 (configuration not stated)	none
O=C(CCCNS(=O)(=O)c1cccc2nsnc12)NCc1ccc(F)cc1	none
COc1cc(NC(=O)Cn2c(-c3cncs3)nc3ccccc32)cc(OC)c1OC	none
O=C(NC1CCN(Cc2ccccc2)CC1)C1CCCN(S(=O)(=O)c2cccc3nonc23)C1 (configuration not stated)	none
CN(C)CCN1C(=O)C(=O)/C(=C(/O)c2ccc(F)cc2)C1c1ccccc1 (configuration not stated)	none
CCc1ccc(N(CC(=O)NC2CCCCC2)S(=O)(=O)c2c(C)noc2C)cc1	none
CC(C)Oc1ccccc1-c1nc(SCC(=O)O)n[nH]1	none
CCC(C)(C(=O)NC1CCCCC1)N(C(=O)c1cnccn1)c1c(C)n(C)n(-c2ccccc2)c1=O (configuration not stated)	none
COC(=O)c1ccc(NC(=O)Cn2nc(SC)n(N)c2=S)cc1	none
COc1ccc(N(CC(=O)NCc2ccco2)S(C)(=O)=O)cc1Cl	none
CCN(CC)S(=O)(=O)c1cccc(-c2nnc(SC(C)C#N)n2Cc2ccccc2)c1 (configuration not stated)	none
Nc1cccc(-c2nc3ccc(N)cc3s2)c1	RORA inh 57
COC(=O)c1ccccc1NC(=O)CN1CCC(NC(=O)c2ccccc2C)CC1	none
CC(=O)NC(Cc1ccccc1)C(=O)NC1CCN(C(=O)NC2CCCCC2)CC1 (configuration not stated)	none
CCCc1cc(=O)[nH]c(SCC(=O)Nc2ccc(OC(F)F)cc2)n1	none
FC(F)(F)C1CC(c2cccs2)Nc2ncnn21 (configuration not stated)	none
Clc1ccc(-n2ncc3c(N4CCCCCC4)ncnc32)cc1	RORA inh 68
COc1ccc(CN(CC(=O)NCC2CCCO2)C(=O)CCC(=O)Nc2cc(C)ccn2)cc1 (configuration not stated)	none
Cc1ccc(-c2cc3nc(C)cc(NCc4ccco4)n3n2)cc1	none
Cn1nnc(NC(=O)c2cccc(OCc3ccccc3)c2)n1	none
Cc1ccc(NC2=Nc3ccccc3CS2)cc1	RORA inh 61.0
COc1cc(CC(NC(C)=O)C(=O)NC2CCN(c3nc(C)cc(C)c3C#N)CC2)cc(OC)c1 (configuration not stated)	RORA inh 74.7
COc1ccc(-n2c(C)nc3c(cnn3-c3ccc(C)c(C)c3)c2=O)cc1	none
CC(=O)Nc1c(C(=O)N2CCN(c3ncccn3)CC2)cnn1-c1ccccc1Cl	none
CCCN(Cc1ccccc1)S(=O)(=O)c1ccc(N2C(=O)CCC2=O)cc1	none
Cc1ccccc1NC(=O)c1cnc2ccccn2c1=O	RORA inh 54
Cc1ccc(-n2ncc3c(NCc4ccccc4)ncnc32)cc1	none
